Measured values: ChEMBL document CHEMBL3352390, “Selective CB2 receptor agonists. Part 2: Structure-activity relationship studies and optimization of proline-based compounds” (Bioorg Med Chem Lett, 2015)

Key:
[1] = Volume of distribution at steady state in Wistar Han rat at 1 mg/kg, iv; assay type: ADME, organism-based; design: dose 1 mg/kg, route intravenous; conditions: in vivo, read-out: Vdss
Outline: (§1)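 Wistar Han or Sprague Dawley rats given 1 mg/kg iv as a solution or 5 mg/kg po as a suspension. Plasma taken at several time points and quantified by HPLC-MS/MS. Parameters derived by non-compartmental analysis.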

[2] = Oral bioavailability in Wistar Han rat at 5 mg/kg; assay type: ADME, organism-based; conditions: in vivo; outline: as §1
[3] = Permeability from basolateral to apical side of human Caco2 cells; assay type: ADME, cell-based; conditions: Caco-2, read-out: permeability
[4] = Permeability from apical to basolateral side of human Caco2 cells; assay type: ADME, cell-based; conditions: Caco-2, read-out: permeability
[5] = Mean residence time in Wistar Han rat at 1 mg/kg, iv; assay type: ADME, organism-based; design: dose 1 mg/kg, route intravenous; conditions: in vivo; outline: as §1
[6] = Ratio of drug uptake in brain to plasma of Wistar Han rat; assay type: ADME; conditions: brain and plasma, read-out: BPR
[7] = Oral bioavailability in Wistar Han rat at 10 mg/kg; assay type: ADME, organism-based; conditions: in vivo
Outline: (§2)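 Wistar Han rats dosed orally with a suspension, at 10 mg/kg or 10 µmol/kg. Plasma taken at several time points and quantified by HPLC-MS/MS. Bioavailability derived by non-compartmental analysis.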

[8] = Volume of distribution at steady state in Wistar Han rat at […], iv; assay type: ADME, organism-based; conditions: in vivo, read-out: Vdss
[9] = Oral bioavailability in Wistar Han rat at 10 umol/kg; assay type: ADME, organism-based; conditions: in vivo; outline: as §2
[10] = Mean residence time in Wistar Han rat at […], iv; assay type: ADME, organism-based; conditions: in vivo

SMILES: CC(C)(C)c1cc(NC(=O)[C@@H]2CCCN2c2ccc(Cl)cc2)no1
- Vd [1]: 7.9 L/kg
- bioavailability [2]: 5%
- Papp B→A [3]: 18 ×10⁻⁶ cm/s
- Papp A→B [4]: 24 ×10⁻⁶ cm/s
- MRT [5]: 1 h

SMILES: CC(C)(C)c1cc(NC(=O)[C@@H]2CCC(=O)N2c2ccc(Cl)cc2)on1
- Kp [6]: 0.41
- bioavailability [7]: 44%
- Vd [1]: 4.5 L/kg
- Papp B→A [3]: 23 ×10⁻⁶ cm/s
- Papp A→B [4]: 11 ×10⁻⁶ cm/s
- MRT [5]: 1.3 h

SMILES: CC(C)(C)c1cc(NC(=O)[C@@H]2CCC(=O)N2c2ccc(C(F)(F)F)cc2)on1
- Kp [6]: 0.9
- Vd [8]: 3.8 L/kg
- Papp B→A [3]: 7.5 ×10⁻⁶ cm/s
- bioavailability [9]: 88%
- Papp A→B [4]: 14 ×10⁻⁶ cm/s
- MRT [10]: 6 h

SMILES: CC(C)(C)c1cc(NC(=O)[C@@H]2C[C@@H](O)CN2CC2CCOCC2)on1 (relative stereo)
- Vd [8]: 1.3 L/kg
- bioavailability [9]: 18%
- MRT [10]: 0.34 h
